Assay results from ChEMBL document CHEMBL1275595, “Antimicrobial activity of a halocidin-derived peptide resistant to attacks by proteases” (2010).
In brackets after ≈: the same amount, converted by molar mass. Activity calls are given as the source filed them. No cut-off for these calls is given here. Bridge positions count the residues as written; N and C are the ends. Square brackets hold non-standard residues; d marks the D form. Peptide text beside a SMILES is read from it. I, II: the chains in the order shown. Nva(4-oxo) = CC(=O)C[C@H](N)C(=O)O

What was measured:
Staphylococcus aureus [1] = test: Antimicrobial activity against methicillin-resistant Staphylococcus aureus CCARM 3696 by radial diffusion assay incubated with chymotrypsin; format: functional, organism-based
Staphylococcus aureus [2] = test: Antimicrobial activity against methicillin-resistant Staphylococcus aureus CCARM 3696 by radial diffusion assay incubated with trypsin; format: functional, organism-based
Escherichia coli = test: Antimicrobial activity against Escherichia coli KCTC 1039 after 18 hrs by broth dilution method; format: functional; conditions: KCTC 1039, 18 h
Summary of the method: (§1)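 Broth microdilution following CLSI recommendations. Bacteria were grown overnight to stationary phase in Mueller-Hinton broth, then diluted in fresh MHB to 2 × 10^5 CFU/ml. Peptide or antibiotic stocks of 640 μg/ml in 0.01% acetic acid were serially 2-fold diluted to 10 μg/ml, and each was added to the bacterial suspension at 11 μl per 100 μl. Plates were incubated 18 h at 37°C. MIC was taken as the lowest concentration giving no visible turbidity, in triplicate.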

Pseudomonas aeruginosa = test: Antimicrobial activity against multidrug-resistant Pseudomonas aeruginosa CCARM 2161 after 18 hrs by broth dilution method; format: functional; conditions: CCARM 2161, 18 h
Summary of the method: (§2)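 Broth dilution per CLSI. Bacteria were grown overnight to stationary phase in Mueller-Hinton broth and diluted in fresh MHB to 2 × 10^5 CFU/ml. Stocks at 640 μg/ml in 0.01% acetic acid were 2-fold serially diluted to 10 μg/ml, and 11 μl was added to 100 μl of bacteria. After 18 h at 37°C, MIC was the lowest concentration with no visible turbidity. Run in triplicate.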

Salmonella enterica = test: Antimicrobial activity against Salmonella enterica KCTC 2930 after 18 hrs by broth dilution method; format: functional; conditions: KCTC 2930, 18 h; summary of the method: as §1
Enterococcus faecium = test: Antimicrobial activity against vancomycin-resistant Enterococcus faecium CCARM 5028 after 18 hrs by broth dilution method; format: functional; conditions: CCARM 5028, 18 h; summary of the method: as §2
Klebsiella oxytoca = test: Antimicrobial activity against Klebsiella oxytoca KCTC 1686 after 18 hrs by broth dilution method; format: functional; conditions: KCTC 1686, 18 h; summary of the method: as §1
Micrococcus luteus = test: Antimicrobial activity against Micrococcus luteus KCTC 9341 after 18 hrs by broth dilution method; format: functional; conditions: KCTC 9341, 18 h; summary of the method: as §1
Citrobacter freundii = test: Antimicrobial activity against Citrobacter freundii KCTC 2359 after 18 hrs by broth dilution method; format: functional; conditions: KCTC 2359, 18 h; summary of the method: as §1
Listeria monocytogenes = test: Antimicrobial activity against Listeria monocytogenes KCTC 19111 after 18 hrs by broth dilution method; format: functional; conditions: KCTC 19111, 18 h; summary of the method: as §1
Staphylococcus aureus [3] = test: Antimicrobial activity against methicillin-resistant Staphylococcus aureus CCARM 3696 after 18 hrs by broth dilution method; format: functional; conditions: CCARM 3696, 18 h; summary of the method: as §2
Bacillus subtilis = test: Antimicrobial activity against Bacillus subtilis KCTC 2213 after 18 hrs by broth dilution method; format: functional; conditions: KCTC 2213, 18 h; summary of the method: as §1

CC(C)C[C@H](NC(=O)CNC(=O)[C@H](Cc1cnc[nH]1)NC(=O)[C@@H](N)Cc1cnc[nH]1)C(=O)N[C@@H](CC(N)=O)C(=O)N[C@@H](CSSC[C@H](NC(=O)[C@H](CC(N)=O)NC(=O)[C@H](CC(C)C)NC(=O)CNC(=O)[C@H](Cc1cnc[nH]1)NC(=O)[C@@H](N)Cc1cnc[nH]1)C(=O)N[C@@H](C)C(=O)N[C@@H](CCCCN)C(=O)NCC(=O)N[C@H](C(=O)N[C@@H](CC(C)C)C(=O)N[C@@H](C)C(N)=O)C(C)C)C(=O)N[C@@H](C)C(=O)N[C@@H](CCCCN)C(=O)NCC(=O)N[C@H](C(=O)N[C@@H](CC(C)C)C(=O)N[C@@H](C)C(N)=O)C(C)C (I: H-HHGLNCAKGVLA-NH2 / II: H-HHGLNCAKGVLA-NH2; disulfide I:6-II:6)
Activity (Staphylococcus aureus [1]): Active

CC(C)C[C@H](NC(=O)CNC(=O)[C@H](Cc1cnc[nH]1)NC(=O)[C@H](Cc1cnc[nH]1)NC(=O)[C@H](CC(C)C)NC(=O)[C@H](CC(C)C)NC(=O)[C@H](C)NC(=O)[C@H](CC(N)=O)NC(=O)[C@H](CC(C)C)NC(=O)[C@H](Cc1c[nH]c2ccccc12)NC(=O)[C@@H](N)CCCCN)C(=O)N[C@@H](CC(N)=O)C(=O)N[C@@H](CSSC[C@H](NC(=O)[C@H](CC(N)=O)NC(=O)[C@H](CC(C)C)NC(=O)CNC(=O)[C@H](Cc1cnc[nH]1)NC(=O)[C@H](Cc1cnc[nH]1)NC(=O)[C@H](CC(C)C)NC(=O)[C@H](CC(C)C)NC(=O)[C@H](C)NC(=O)[C@H](CC(N)=O)NC(=O)[C@H](CC(C)C)NC(=O)[C@H](Cc1c[nH]c2ccccc12)NC(=O)[C@@H](N)CCCCN)C(=O)N[C@@H](C)C(=O)N[C@@H](CCCCN)C(=O)NCC(=O)N[C@H](C(=O)N[C@@H](CC(C)C)C(=O)N[C@@H](C)C(N)=O)C(C)C)C(=O)N[C@@H](C)C(=O)N[C@@H](CCCCN)C(=O)O (I: H-KWLNALLHHGLNCAKGVLA-NH2 / II: H-KWLNALLHHGLNCAK-OH; disulfide I:13-II:13)
Activity (Staphylococcus aureus [2]): Active

CC(=O)C[C@H](NC(=O)[C@H](CC(C)C)NC(=O)CNC(=O)[C@H](Cc1cnc[nH]1)NC(=O)[C@H](Cc1cnc[nH]1)NC(=O)[C@H](CC(C)C)NC(=O)[C@H](CC(C)C)NC(=O)[C@H](C)NC(=O)[C@H](CC(N)=O)NC(=O)[C@H](CC(C)C)NC(=O)[C@@H](N)Cc1c[nH]c2ccccc12)C(=O)N[C@@H](CSSC[C@H](NC(=O)[C@H](CC(N)=O)NC(=O)[C@H](CC(C)C)NC(=O)CNC(=O)[C@H](Cc1cnc[nH]1)NC(=O)[C@H](Cc1cnc[nH]1)NC(=O)[C@H](CC(C)C)NC(=O)[C@H](CC(C)C)NC(=O)[C@H](C)NC(=O)[C@H](CC(N)=O)NC(=O)[C@H](CC(C)C)NC(=O)[C@@H](N)Cc1c[nH]c2ccccc12)C(=O)N[C@@H](C)C(=O)N[C@@H](CCCCN)C(=O)O)C(=O)N[C@@H](C)C(=O)N[C@@H](CCCCN)C(=O)O (I: H-WLNALLHHGL[Nva(4-oxo)]CAK-OH / II: H-WLNALLHHGLNCAK-OH; disulfide I:12-II:12)
Activity (Staphylococcus aureus [2]): inactive

CC(C)(O/N=C(\C(=O)N[C@@H]1C(=O)N2C(C(=O)[O-])=C(C[n+]3ccccc3)CS[C@H]12)c1csc(N)n1)C(=O)O [CEFTAZIDIME]
MIC (Escherichia coli): < 1 µg/mL | MIC (Pseudomonas aeruginosa): 4 µg/mL (≈ 7.32 µM) | MIC (Salmonella enterica): > 64 µg/mL | MIC (Enterococcus faecium): > 64 µg/mL | MIC (Klebsiella oxytoca): < 1 µg/mL | MIC (Micrococcus luteus): > 64 µg/mL | MIC (Citrobacter freundii): 8 µg/mL (≈ 14.6 µM) | MIC (Listeria monocytogenes): < 1 µg/mL | MIC (Staphylococcus aureus [3]): > 64 µg/mL | MIC (Bacillus subtilis): 4 µg/mL (≈ 7.32 µM)

CC(C)C[C@H](NC(=O)CNC(=O)[C@H](Cc1cnc[nH]1)NC(=O)[C@H](Cc1cnc[nH]1)NC(=O)[C@H](CC(C)C)NC(=O)[C@H](CC(C)C)NC(=O)[C@H](C)NC(=O)[C@H](CC(N)=O)NC(=O)[C@H](CC(C)C)NC(=O)[C@H](Cc1c[nH]c2ccccc12)NC(=O)[C@@H](N)CCCCN)C(=O)N[C@@H](CC(N)=O)C(=O)N[C@@H](CSSC[C@H](NC(=O)[C@H](CC(N)=O)NC(=O)[C@H](CC(C)C)NC(=O)CNC(=O)[C@H](Cc1cnc[nH]1)NC(=O)[C@H](Cc1cnc[nH]1)NC(=O)[C@H](CC(C)C)NC(=O)[C@H](CC(C)C)NC(=O)[C@H](C)NC(=O)[C@H](CC(N)=O)NC(=O)[C@H](CC(C)C)NC(=O)[C@H](Cc1c[nH]c2ccccc12)NC(=O)[C@@H](N)CCCCN)C(=O)N[C@@H](C)C(=O)N[C@@H](CCCCN)C(=O)O)C(=O)N[C@@H](C)C(=O)N[C@@H](CCCCN)C(=O)O (I: H-KWLNALLHHGLNCAK-OH / II: H-KWLNALLHHGLNCAK-OH; disulfide I:13-II:13)
Activity (Staphylococcus aureus [2]): Active
